GSIS activator – GLuc luminescence reporter in INS-1E cells, primary screen for activators of glucose-dependent secretion of insulin | INS-1E GLuc reporter insulin secretion, 2-3 h | activation, % at 16.6 µM | 0.61% of 370,000 active;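 active = lowest replicate activation of at least 40%, so every replicate reaches that level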
RAD54 branch – inhibitors of human RAD54 branch migration, primary screen, biochemical, fluorescence, single point. inhibition, % at 10.4 µM. DNA repair and recombination protein RAD54-like (Homo sapiens), Q92698. RAD54 Holliday junction branch migration, FAM/BHQ fluorescence. 0.14% of 360,000 active;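 active = mean normalized replicate activity at least 40 and at least half of replicates scoring 40 or more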;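 also: inhibitors cause a drop in the FAM fluorescence signal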
AF4-AF9 inh – inhibitors of AF4 peptide binding to AF9, primary screen, biochemical, AlphaScreen, biotin-AF4 peptide, FLAG-AF9, single point; Protein AF-9 (Homo sapiens), P42568; inhibition, % at 10 µM; 0.47% of 350,000 active; AID 651704, 2012;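 active = every replicate reaching a set inhibition limit, whatever the replicate mean, cut at about 25% in these data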
Target sequence (P42568 whole entry, looked up): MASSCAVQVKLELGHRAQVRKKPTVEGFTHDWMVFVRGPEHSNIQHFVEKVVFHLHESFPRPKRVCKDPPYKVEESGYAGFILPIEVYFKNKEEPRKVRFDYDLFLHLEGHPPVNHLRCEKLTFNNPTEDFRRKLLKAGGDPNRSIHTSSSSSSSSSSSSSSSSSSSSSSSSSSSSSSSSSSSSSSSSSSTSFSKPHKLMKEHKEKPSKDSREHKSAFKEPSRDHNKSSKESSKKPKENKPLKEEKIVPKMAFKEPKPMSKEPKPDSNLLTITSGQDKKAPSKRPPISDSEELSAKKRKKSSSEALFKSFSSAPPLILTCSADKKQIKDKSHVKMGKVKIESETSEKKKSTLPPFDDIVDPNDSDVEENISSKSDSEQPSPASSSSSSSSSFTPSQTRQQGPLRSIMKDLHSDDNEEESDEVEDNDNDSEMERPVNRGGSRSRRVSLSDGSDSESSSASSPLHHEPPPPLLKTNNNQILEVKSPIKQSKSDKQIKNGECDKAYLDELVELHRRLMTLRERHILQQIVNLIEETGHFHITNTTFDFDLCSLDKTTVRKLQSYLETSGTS
rRNA inh HTS – reduced GFP signal of wild-type E. coli, primary screen, bacterial rRNA inhibitor project, GFP/RFP fluorescence, OD600, single point. E. coli WT GFP vs humanized-ribosome RFP mutants, 24 h; stronger effect = lower value; DMSO median 0, no signal -100. GFP signal change (wild-type ribosome), % (no concentration beside the values). 1.6% of 350,000 active;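 active = significant combined selectivity score with lowered wild-type GFP, culture density cut under 30%, mutant RFP and density less affected; inactive = any of these conditions unmet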
E-selectin induc – E-selectin induction in HUVECs, primary screen, imaging, HUVEC, immunofluorescence imaging, single point; P16581; normalized: neutral wells 0, TNF-alpha wells 100; activation, % at 7.58 µM; 0.37% of 260,000 active; AID 686992, 2013;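 active = mean E-selectin-positive cell signal at least 10% of the positive control, reached in at least 60% of replicates, without over 20% cell loss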
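Test system: HUVEC; input: 3,000 HUVEC/well; measured by: immunofluorescence imaging; read-out: % PE-positive cells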
RAD52 inh – RAD52 DNA annealing inhibitors, primary screen, biochemical, FRET, single point, set 2. inhibition, % at 18.7 µM. DNA repair protein RAD52 homolog (Homo sapiens), P43351. recombinant RAD52 DNA annealing, FRET fluorescence. 0.46% of 360,000 active. AID 651710, 2012;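 active = every replicate showing at least 50% inhibition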
Each line names hits and unclear results; the compound was inactive in the other large screens; ! = not active in a repeat. Sampled rows, rich in hits. Any-hit rate of the full collection: about 2.6%.

CC(=O)NC12CC3CC(C1)CC(C(=O)Nc1nccs1)(C3)C2	none (no result: GSIS activator, AF4-AF9 inh, rRNA inh HTS, E-selectin induc, RAD52 inh)
O=C(c1ccco1)N(CCCN1CCOCC1)c1nc(-c2ccc(Cl)cc2)cs1	none (no result: AF4-AF9 inh, rRNA inh HTS, E-selectin induc, RAD52 inh)
CNC(=O)C1CC(=O)N(c2ccc(OCC(=O)Nc3ccccc3)cc2)C1 (centres undefined)	GSIS activator 55.0
OCc1ccc(O)c2ncccc12	none (no result: GSIS activator, AF4-AF9 inh, rRNA inh HTS, E-selectin induc, RAD52 inh)
Cc1noc(C)c1NC(=O)N(C)C[C@@H]1Oc2c(NC(=O)Nc3ccc(F)cc3)cccc2C(=O)N([C@H](C)CO)C[C@@H]1C	none
CNC[C@H]1Oc2c(NS(C)(=O)=O)cccc2C(=O)N(C)C[C@@H]1C	none (no result: RAD54 branch, AF4-AF9 inh, E-selectin induc, RAD52 inh)
CC1CCc2c(sc(NC(=O)Cn3cnc([N+](=O)[O-])n3)c2C(N)=O)C1 (centres undefined)	none
Cc1ccc(C(=O)Nc2ccc(N3CCCC3)cc2)c(C)c1	rRNA inh HTS -36 (no result: RAD54 branch)
C[C@@H]1CN([C@@H](C)CO)S(=O)(=O)c2ccc(C3=CCCCC3)cc2O[C@@H]1CN(C)C(=O)C1CC1	none
C[C@H](CO)N1C[C@H](C)[C@@H](CN(C)S(=O)(=O)c2cccs2)Oc2ccc(NC(=O)CCN3CCOCC3)cc2C1=O	E-selectin induc 62.9
Cc1ccc(CS(=O)Cc2ccc(C(=O)NCCCc3ccccc3)o2)cc1 (centres undefined)	none
N/C(=N\OC(=O)Nc1cccc(C(F)(F)F)c1)c1ccno1	rRNA inh HTS -51.2
Cc1noc(C)c1S(=O)(=O)Nc1ccc2c(c1)C(=O)N([C@H](C)CO)C[C@@H](C)[C@H](CN(C)Cc1ccncc1)O2	E-selectin induc 57.4
C/C=C/c1cnc2c(c1)C(=O)N([C@H](C)CO)C[C@H](C)[C@@H](CN(C)C(=O)Cc1ccccc1)O2	none
Cc1nc(N/N=C/c2ccc(O)cc2O)cc(N2CCOCC2)n1	AF4-AF9 inh 70, rRNA inh HTS -37
CSc1ncccc1C(=O)OCc1ccccc1	GSIS activator 46.7 (no result: AF4-AF9 inh, rRNA inh HTS, E-selectin induc, RAD52 inh)
C[C@H]1CCCCO[C@@H](CN(C)C(=O)Nc2ccc3c(c2)OCO3)[C@@H](C)CN([C@@H](C)CO)C(=O)c2cc(NS(C)(=O)=O)ccc2O1	none
CNC[C@H]1Oc2ccc(NS(=O)(=O)c3ccc(OC)cc3)cc2CC(=O)N([C@@H](C)CO)C[C@@H]1C	E-selectin induc 60
COc1ccccc1C(=O)OCc1c(-c2ccccc2)ncc2ccccc12	rRNA inh HTS -25
CC(C)C[C@@H]1COc2cc(NC3CC3)ccc2S(=O)(=O)N1	none (no result: RAD54 branch)
C[C@H]1Cn2cnc(C(=O)Nc3ccc(CNC(=O)OC(C)(C)C)cc3)c2C(=O)N1	none
Cc1ccc(S(=O)(=O)N(C)C)cc1NS(=O)(=O)c1ccc(Cl)s1	rRNA inh HTS -44.6 (no result: E-selectin induc)
CCCOCc1ccc(O)c2ncccc12	none
CO[C@@H]1CN(C)C(=O)c2ccc(NC(=O)Cc3ccccc3)cc2OC[C@@H](C)N(CC2CC2)C[C@H]1C	none (no result: RAD54 branch)
CC1CCc2nc(N)c(C#N)c(-c3ccncc3)c2C1 (centres undefined)	GSIS activator 77.7 (no result: AF4-AF9 inh, rRNA inh HTS, E-selectin induc, RAD52 inh)
CN(C)CC(=O)N1CCCCN2[C@@H](CO)[C@@H](c3ccc(/C=C/c4ccccc4)cc3)[C@@H]2C1	RAD52 inh 70.5
COc1cccc(NC(=O)CN(C)C(=O)c2cccc(S(=O)(=O)N3CCN(c4ccccc4)CC3)c2)c1	rRNA inh HTS -29 (no result: E-selectin induc)
CS(=O)(=O)c1cccc(NC(=O)C2CC2)c1	none (no result: RAD54 branch, E-selectin induc)
O=C(/C=C/c1ccc(Cl)cc1)NC(=S)Nc1ccc(NC(=O)c2ccco2)cc1	GSIS activator 49.7 (no result: RAD54 branch, AF4-AF9 inh, rRNA inh HTS, E-selectin induc, RAD52 inh)
Cc1cccc(NC(=O)C2CCCCN2S(=O)(=O)c2ccccc2)c1C (centres undefined)	none
O=C(Nc1ccc2oc(-c3ccccc3)nc2c1)c1ccc2c(c1)OCCO2	none (no result: GSIS activator, AF4-AF9 inh, rRNA inh HTS, RAD52 inh)
O=C(CCc1ccccc1)N/N=C/c1cc(Br)ccc1O	rRNA inh HTS -16 (no result: RAD54 branch, E-selectin induc)
C[C@H]1CNC(=O)c2c(C(=O)Nc3ccc(CNC(=O)OC(C)(C)C)cc3)ncn21	rRNA inh HTS -24.8
COc1ccc(CN(C)C[C@@H]2Oc3c(NS(=O)(=O)c4ccc(Cl)cc4)cccc3C(=O)N([C@@H](C)CO)C[C@H]2C)cc1	none
COc1ccc(/C(O)=C2/C(=O)C(=O)N(Cc3cccnc3)C2c2ccncc2)cc1F (centres undefined)	none (no result: GSIS activator, AF4-AF9 inh, rRNA inh HTS, E-selectin induc, RAD52 inh)
Cc1noc(C)c1S(=O)(=O)Nc1ccc2c(c1)C(=O)N([C@H](C)CO)C[C@H](C)[C@@H](CN(C)S(=O)(=O)c1ccc(F)cc1)O2	rRNA inh HTS -25!
Cc1ccccc1CN1CCN(C(=O)c2cccc3ccccc23)CC1	rRNA inh HTS -22 (no result: E-selectin induc)
O=c1c2ccccc2sn1-c1cc(S(=O)(=O)N2CCOCC2)ccc1N1CCCC1	none (no result: GSIS activator, AF4-AF9 inh, rRNA inh HTS, E-selectin induc, RAD52 inh)
O=C(CN1CCOCC1)NCC[C@H]1CC[C@H](NS(=O)(=O)c2ccc(F)cc2)[C@H](CO)O1	none
C[C@@H]1CN([C@@H](C)CO)C(=O)c2cc(NC(=O)Cc3ccccc3)ccc2O[C@@H](C)CCCCO[C@@H]1CN(C)S(=O)(=O)c1ccc(F)cc1	none (no result: AF4-AF9 inh, RAD52 inh)
CC(C)C#Cc1ccc2c(c1)O[C@H](CN(C)C(=O)c1ccccn1)[C@@H](C)CN([C@@H](C)CO)S2(=O)=O	none
O=C(C[C@@H]1CC[C@H](NC(=O)Nc2ccc3c(c2)OCO3)[C@H](CO)O1)NCc1ccc(F)cc1	none
O=C(C[C@H]1CC[C@H]2[C@@H](COC[C@H](O)CN2C(=O)Nc2ccc(F)cc2)O1)NC1Cc2ccccc2C1	none

Compound activity deposited in PubChem BioAssay by Broad Institute.
